# ChEMBL document CHEMBL1121917, “Structure--activity relationships in a broad-spectrum anthelmintic series. Acid chloride phenylhydrazones. 1. Aryl substitutions and chloride variations” (1981)
# Assays:
# [1] = species on record: Canis familiaris; test: Percent reduction in Uncinaria eggs per gram, after treatment with 200 mg/dog dose of compound in a single treatment; format: functional, Canis lupus familiaris, Egg
# In short: (§1)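 Dogs naturally infected with Toxascaris leonina were experimentally infected with mixed Ancylostoma caninum and Uncinaria stenocephala larvae. Finely ground compound was given orally in gelatin capsules. Three egg count determinations were made before and three after treatment in each experiment.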
# [2] = species on record: Canis familiaris; test: Percent reduction in Uncinaria eggs per gram, after treatment with 250 mg/dog dose of compound in a single treatment; format: functional, Canis lupus familiaris, Egg
# [3] = species on record: Canis familiaris; test: Percent reduction in Uncinaria eggs per gram, after treatment with 275 mg/dog dose of compound in a single treatment; format: functional, Canis lupus familiaris, Egg
# [4] = species on record: Canis familiaris; test: Percent reduction in Ancylostoma eggs per gram, after treatment with 200 mg/dog dose of compound in a single treatment; format: functional, Canis lupus familiaris, Egg
# In short: (§2)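 Dogs naturally infected with Toxascaris leonina were experimentally infected with mixed Ancylostoma caninum and Uncinaria stenocephala larvae. Finely ground compound was given orally in gelatin capsules. Fecal egg counts were taken three times before and three times after treatment, and activity was taken as the fall in egg counts.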
# [5] = species on record: Canis familiaris; test: Percent reduction in Ancylostoma eggs per gram, after treatment with 250 mg/dog dose of compound in a single treatment; format: functional, Canis lupus familiaris, Egg; in short: as §2
# [6] = species on record: Canis familiaris; test: Percent reduction in Ancylostoma eggs per gram, after treatment with 275 mg/dog dose of compound in a single treatment; format: functional, Canis lupus familiaris, Egg; in short: as §2
# [7] = species on record: Canis familiaris; test: Percent reduction in Toxascaris eggs per gram, after treatment with 200 mg/dog dose of compound in a single treatment; format: functional, Canis lupus familiaris, Egg; in short: as §1
# [8] = species on record: Canis familiaris; test: Percent reduction in Trichuris eggs per gram, after treatment with 200 mg/dog dose of compound in a single treatment; format: functional, Canis lupus familiaris, Egg
# [9] = species on record: Mus musculus; test: Percent clearance of Nematospiroides dubius from mouse oral treatment of 0.25 mg/mouse/day of compound; format: functional
# In short: (§3)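 Mice naturally carrying Syphacia obvelata were experimentally infected with Nematospiroides dubius and Hymenolepis nana, then grouped after a 2-week prepatency. Finely ground compound was suspended in aqueous 0.10% carboxymethylcellulose, 0.04% polysorbate 80 and 0.0042% polyparaben, and 0.1 mL was given orally by cannula once daily for 4 days to five mice. Necropsy followed 2 days later, scoring presence or absence of each parasite. Control clearance was subtracted from the treated clearance.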
# [10] = species on record: Mus musculus; test: Percent clearance of Syphacaia obvelata from mouse after oral treatment of 0.25 mg/mouse/day of compound; format: functional; in short: as §3
# [11] = system: Ovis aries; test: Percent reduction in Trichostrongylus eggs per gram, after treatment with 200 mg/kg dose of compound in sheep perorally; format: functional, Egg; settings: route oral
# [12] = system: Ovis aries; test: Percent reduction in Trichostrongylus eggs per gram, after treatment with 300 mg/kg dose of compound in sheep perorally; format: functional, Egg; settings: route oral
# [13] = system: Ovis aries; test: Percent reduction in Trichostrongylus eggs per gram, after treatment with 400 mg/kg dose of compound in sheep perorally; format: functional, Egg; settings: route oral
# [14] = system: Ovis aries; test: Percent reduction in Trichuris eggs per gram, after treatment with 100 mg/kg dose of compound in sheep perorally; format: functional, Egg; settings: route oral
# [15] = system: Ovis aries; test: Percent reduction in Trichuris eggs per gram, after treatment with 150 mg/kg dose of compound in sheep perorally; format: functional, Egg; settings: route oral
# [16] = system: Ovis aries; test: Percent reduction in Trichuris eggs per gram, after treatment with 200 mg/kg dose of compound in sheep perorally; format: functional, Egg; settings: route oral
# [17] = system: Ovis aries; test: Percent reduction in Trichuris eggs per gram, after treatment with 300 mg/kg dose of compound in sheep perorally; format: functional, Egg; settings: route oral
# [18] = system: Ovis aries; test: Percent reduction in Trichuris eggs per gram, after treatment with 400 mg/kg dose of compound in sheep perorally; format: functional, Egg; settings: route oral
# [19] = system: Ovis aries; test: Percent reduction in Haemonchus eggs per gram, after treatment with 100 mg/kg dose of compound in sheep perorally; format: functional, Egg; settings: route oral
# In short: (§4)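 Naturally parasitized lambs received compound orally, either as the aqueous suspension by stomach tube or as finely ground powder in gelatin capsules by balling gun. Activity was judged by the clinical test method, as a significant decrease in posttreatment helminth egg counts.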
# [20] = system: Ovis aries; test: Percent reduction in Haemonchus eggs per gram, after treatment with 150 mg/kg dose of compound in sheep perorally; format: functional, Egg; settings: route oral; in short: as §4
# [21] = system: Ovis aries; test: Percent reduction in Haemonchus eggs per gram, after treatment with 200 mg/kg dose of compound in sheep perorally; format: functional, Egg; settings: route oral
# In short: (§5)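 Naturally parasitized lambs were dosed orally at the stated mg/kg. Dosing was either as a suspension of finely ground compound by stomach tube, or as ground compound weighed into gelatin capsules and given by balling gun. Activity was scored by the clinical test method: the decrease in posttreatment helminth eggs per gram.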
# [22] = system: Ovis aries; test: Percent reduction in Haemonchus eggs per gram, after treatment with 300 mg/kg dose of compound in sheep perorally; format: functional, Egg; settings: route oral; in short: as §5
# [23] = system: Ovis aries; test: Percent reduction in Nematodirus eggs per gram, after treatment with 300 mg/kg dose of compound in sheep perorally; format: functional, Egg; settings: route oral; in short: as §5
# [24] = system: Ovis aries; test: Percent reduction in Nematodirus eggs per gram, after treatment with 400 mg/kg dose of compound in sheep perorally; format: functional, Egg; settings: route oral; in short: as §5
# [25] = system: Ovis aries; test: Percent reduction in Oesophagostomum eggs per gram, after treatment with 100 mg/kg dose of compound in sheep perorally; format: functional, Egg; settings: route oral; in short: as §5
# [26] = system: Ovis aries; test: Percent reduction in Oesophagostomum eggs per gram, after treatment with 150 mg/kg dose of compound in sheep perorally; format: functional, Egg; settings: route oral; in short: as §5
# [27] = system: Ovis aries; test: Percent reduction in Oesophagostomum eggs per gram, after treatment with 200 mg/kg dose of compound in sheep perorally; format: functional, Egg; settings: route oral; in short: as §5
# [28] = system: Ovis aries; test: Percent reduction in Strongyloides eggs per gram, after treatment with 200 mg/kg dose of compound in sheep perorally; format: functional, Egg; settings: route oral
# In short: (§6)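 Naturally parasitized lambs, dosed orally either with a suspension by stomach tube or with finely ground compound in gelatin capsules by balling gun. Activity was scored by the clinical test method, meaning a significant fall in helminth egg counts after treatment.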
# [29] = system: Ovis aries; test: Percent reduction in Haemonchus eggs per gram, after treatment with 400 mg/kg dose of compound in sheep perorally; format: functional, Egg; settings: route oral; in short: as §5
# [30] = system: Ovis aries; test: Percent reduction in Moniezia eggs per gram, after treatment with 150 mg/kg dose of compound in sheep perorally; format: functional, Egg; settings: route oral; in short: as §5
# [31] = system: Ovis aries; test: Percent reduction in Strongyloides eggs per gram, after treatment with 300 mg/kg dose of compound in sheep perorally; format: functional, Egg; settings: route oral; in short: as §6
# [32] = system: Ovis aries; test: Percent reduction in Strongyloides eggs per gram, after treatment with 400 mg/kg dose of compound in sheep perorally; format: functional, Egg; settings: route oral; in short: as §6
# [33] = system: Ovis aries; test: Percent reduction in Ostertagia eggs per gram, after treatment with 400 mg/kg dose of compound in sheep perorally; format: functional, Egg; settings: route oral; in short: as §6
# [34] = system: Ovis aries; test: Percent reduction in Trichostrongylus eggs per gram, after treatment with 100 mg/kg dose of compound in sheep perorally; format: functional, Egg; settings: route oral
# In short: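 Lambs naturally parasitized with helminths. Finely ground compound was given orally, either as an aqueous suspension by stomach tube or weighed into gelatin capsules given by balling gun. Activity was assessed by the clinical test method: the reduction in helminth egg counts after treatment.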
# [35] = system: Ovis aries; test: Percent reduction in Nematodirus eggs per gram, after treatment with 100 mg/kg dose of compound in sheep perorally; format: functional, Egg; settings: route oral; in short: as §5
# [36] = system: Ovis aries; test: Percent reduction in Nematodirus eggs per gram, after treatment with 150 mg/kg dose of compound in sheep perorally; format: functional, Egg; settings: route oral; in short: as §5
# [37] = system: Ovis aries; test: Percent reduction in Nematodirus eggs per gram, after treatment with 200 mg/kg dose of compound in sheep perorally; format: functional, Egg; settings: route oral; in short: as §5
# [38] = system: Ovis aries; test: Percent reduction in Ostertagia eggs per gram, after treatment with 100 mg/kg dose of compound in sheep perorally; format: functional, Egg; settings: route oral; in short: as §5
# [39] = system: Ovis aries; test: Percent reduction in Ostertagia eggs per gram, after treatment with 150 mg/kg dose of compound in sheep perorally; format: functional, Egg; settings: route oral; in short: as §5
# [40] = system: Ovis aries; test: Percent reduction in Ostertagia eggs per gram, after treatment with 200 mg/kg dose of compound in sheep perorally; format: functional, Egg; settings: route oral; in short: as §6
# [41] = system: Ovis aries; test: Percent reduction in Ostertagia eggs per gram, after treatment with 300 mg/kg dose of compound in sheep perorally; format: functional, Egg; settings: route oral; in short: as §6
# [42] = system: Ovis aries; test: Percent reduction in Cooperia eggs per gram, after treatment with 100 mg/kg dose of compound in sheep perorally; format: functional, Egg; settings: route oral; in short: as §4
# [43] = system: Ovis aries; test: Percent reduction in Strongyloides eggs per gram, after treatment with 100 mg/kg dose of compound in sheep perorally; format: functional, Egg; settings: route oral; in short: as §6
# [44] = system: Ovis aries; test: Percent reduction in Strongyloides eggs per gram, after treatment with 150 mg/kg dose of compound in sheep perorally; format: functional, Egg; settings: route oral; in short: as §6
# [45] = system: Ovis aries; test: Percent reduction in Trichostrongylus eggs per gram, after treatment with 150 mg/kg dose of compound in sheep perorally; format: functional, Egg; settings: route oral
# [46] = system: Ovis aries; test: Percent reduction in Oesophagostomum eggs per gram, after treatment with 300 mg/kg dose of compound in sheep perorally; format: functional, Egg; settings: route oral; in short: as §5
# [47] = species on record: Mus musculus; test: Percent clearance of Nematospiroides dubius from mouse after oral treatment of 0.47 mg/mouse/day; format: functional; in short: as §3
# [48] = species on record: Mus musculus; test: Percent clearance of Hymenolepis nana from mouse after oral treatment of 0.47 mg/mouse/day; format: functional; in short: as §3
compound,measurement,setting,value
Cc1ccc(/C(Cl)=N/Nc2ccccc2)cc1,Reduction,[1],100%
same,Reduction,[2],100%
same,Reduction,[3],99.8%
same,Reduction,[4],100%
same,Reduction,[5],100%
same,Reduction,[6],100%
same,Reduction,[7],100%
same,Reduction,[8],100%
same,Parasite_Clearance,[9],20%
same,Parasite_Clearance,[10],100%
same,Reduction,[11],100%
same,Reduction,[12],100%
same,Reduction,[13],100%
same,Reduction,[14],29%
same,Reduction,[15],25%
same,Reduction,[16],0%
same,Reduction,[17],0%
same,Reduction,[18],0%
same,Reduction,[19],84%
same,Reduction,[20],100%
same,Reduction,[21],100%
same,Reduction,[22],100%
same,Reduction,[23],100%
same,Reduction,[24],100%
same,Reduction,[25],100%
same,Reduction,[26],79%
same,Reduction,[27],100%
same,Reduction,[28],37%
same,Reduction,[29],100%
same,Reduction,[30],100%
same,Reduction,[31],100%
same,Reduction,[32],100%
same,Reduction,[33],100%
same,Reduction,[34],73%
same,Reduction,[35],100%
same,Reduction,[36],100%
same,Reduction,[37],100%
same,Reduction,[38],96%
same,Reduction,[39],100%
same,Reduction,[40],100%
same,Reduction,[41],100%
same,Reduction,[42],100%
same,Reduction,[43],99%
same,Reduction,[44],100%
same,Reduction,[45],98%
same,Reduction,[46],100%
Cl/C(=N\Nc1ccccc1)c1ccc(Br)cc1,Parasite_Clearance,[47],100%
same,Parasite_Clearance,[48],100%
